# Screening data as filed in PubChem BioAssay.
# A selection: hits, their analogues and other compounds. The true share with any hit is near 3.3%.
# Statin myotox sup: protects C2C12 myotubes from simvastatin toxicity; AID 602340; ATP luminescence, 48 h; scaled: DMSO 0, geranylgeraniol control 100; rescue of ATP level, % at 7.49 µM; 330,000 tested, 0.78% active;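 active means mean ATP rescue above about 67%, or every replicate alone reaching that limit, limit read from the data, passing the limit was not always enough; inconclusive means no clear call, values can overlap the other calls; inactive means mean under the limit and some replicate under it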;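 further: myotubes were challenged with 10 µM simvastatin during compound exposure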
# PglD inh: inhibitors of Campylobacter jejuni PglD acetyltransferase; purified PglD enzyme, DTNB colorimetric CoA detection; 360,000 tested, 0.098% active; inhibition, % at 12.5 µM; in the data active means inhibition above about 16%, passing the limit was not always enough; inconclusive means no clear call, values can overlap the other calls
# FGF22 binding: shifts melting point of recombinant human FGF22; recombinant FGF22 thermal shift, SYPRO orange fluorescence; percent of sucrose octasulfate shift, DMSO zero; 340,000 tested, 1.5% active; activity (Tm shift, normalised), % at 9.99 µM; Q9HCT0;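 active means mean Tm shift, scaled 0 neutral to 100 positive control, at about 1.3% or above, every replicate too, limit read from the data; inconclusive means no clear call, values can overlap the other calls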
# E-selectin induc: induces E-selectin expression in human endothelial cells. HUVEC E-selectin immunofluorescence imaging; normalized: neutral wells 0, TNF-alpha wells 100. activation, % at 7.58 µM. 260,000 tested, 0.37% active;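 active means mean E-selectin-positive cell signal at least 10% of the positive control, reached in at least 60% of replicates, without over 20% cell loss; inconclusive means no rule given, readout overlaps actives, possibly toxicity-flagged; inactive means the rest, including those meeting only one limit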
# Target sequence (P16581 whole entry, looked up): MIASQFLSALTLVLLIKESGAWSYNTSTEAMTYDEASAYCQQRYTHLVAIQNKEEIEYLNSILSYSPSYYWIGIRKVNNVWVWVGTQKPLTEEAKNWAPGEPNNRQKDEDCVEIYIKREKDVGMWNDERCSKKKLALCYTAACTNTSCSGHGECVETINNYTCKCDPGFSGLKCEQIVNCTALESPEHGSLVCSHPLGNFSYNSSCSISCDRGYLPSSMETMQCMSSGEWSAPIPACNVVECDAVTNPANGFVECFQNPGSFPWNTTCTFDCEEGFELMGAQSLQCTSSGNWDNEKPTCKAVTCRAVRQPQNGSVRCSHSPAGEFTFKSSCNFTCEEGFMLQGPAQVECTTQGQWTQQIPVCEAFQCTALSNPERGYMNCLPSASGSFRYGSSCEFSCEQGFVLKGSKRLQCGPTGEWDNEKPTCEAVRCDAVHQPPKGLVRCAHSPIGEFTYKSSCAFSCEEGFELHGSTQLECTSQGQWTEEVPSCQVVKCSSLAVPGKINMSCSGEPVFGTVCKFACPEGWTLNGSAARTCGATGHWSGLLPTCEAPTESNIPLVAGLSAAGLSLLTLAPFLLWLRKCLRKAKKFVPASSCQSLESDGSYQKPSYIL
#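 Material: HUVEC primary endothelial cells; Amount: 3,000 cells per well; Dosing: single concentration; Medium: EGM-2 growth medium on 0.1% gelatin-coated wells; Read-out basis: percent E-selectin-positive cells; Signal: immunofluorescence imaging; Control set: TNF-alpha, DMSO.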
# DENV2 CPE: DENV2-induced cell death inhibition; 350,000 tested, 1.7% active; CPE inhibition, % at 9.99 µM; DENV2-infected cells, cytopathic effect rescue, plate reader; in the data active means CPE inhibition above about 20%, passing the limit was not always enough; inconclusive means no clear call, values can overlap the other calls; tested in BHK-21 cells;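 further: 0% = median of neutral control wells and 100% = median of positive control wells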
# XiGFP reactiv: X-chromosome reactivation activator; XiGFP mouse fibroblasts, % GFP-positive cells imaging, 3 d; cells co-treated with 5-aza-dC sensitizer; scaled so ellipticine positive control = 100%; activation, % at 7.58 µM; 360,000 tested, 0.055% active; AID 743238;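 active means mean normalized replicate activation at least 10% and every replicate at or above 10%; inconclusive means only one of the two criteria met; inactive means mean below 10% and not all replicates reach 10%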;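 further: 0% = median of on-plate neutral control wells and 100% = ellipticine 6 µM median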
#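 Assay system: SV40-immortalized XiGFP fibroblast cells, line 68-5-11; buffer or medium: DMEM plus 5-aza-dC sensitizer; compound: one concentration, pinned; timing: compounds 3 days, fix/stain 15 min at room temperature; benchmarks: positive control ellipticine, 6 µM final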
# Active calls of the source: *; ? = inconclusive; . = not tested or not shown; ! = not confirmed by another sample.
SMILES,Statin myotox sup,PglD inh,FGF22 binding,E-selectin induc,DENV2 CPE,XiGFP reactiv
O=C(C1=C[C@@H](c2ccc(C(F)(F)F)cc2)C[C@@H](OCc2ccc(CO)cc2)O1)N1CCOCC1,-8,2,0,0,25*!,0
O=C(Nc1ccc(F)cc1)N1CCN(c2ncccn2)CC1,-6,.,43*,0,-3,0
NCC[C@@H]1CC[C@H](NC(=O)Nc2ccc(F)cc2)[C@H](CO)O1,2,-1,0,1,-2,0
O=C(O)c1ccc(C=NNC(=O)c2ccccc2NS(=O)(=O)c2cccs2)cc1,-4,-1,.,.,-4,0
O=C(C[C@@H]1C[C@@H]2c3cc(NC(=O)Cc4ccncc4)ccc3O[C@@H]2[C@@H](CO)O1)NCC1CC1,-1,2,0,0,16,0
CCOc1ccc(CC(=O)N/N=C(\C)c2cccnc2)cc1OCC,2,-1,0,-1,78*,0
COC(=O)C[C@@H]1CC[C@H]2[C@H](COc3ccc(NC(=O)c4ccc(C(F)(F)F)cc4)cc3C(=O)N2C)O1,-6,-3,0,0,-5,0
Cc1ccccc1-c1cc(C(=O)NCc2cccs2)nn1CC1CC(c2cccc([N+](=O)[O-])c2)=NO1 (stereo not given),-2,-4,0,0,-7,0
Cc1cc(C(=O)Nc2cccc3c2O[C@@H](CN(C)Cc2ccc(Oc4ccccc4)cc2)[C@H](C)CN([C@@H](C)CO)C3=O)n(C)n1,-16,4,-1,-9,-5,0
C[C@H](NC(=O)C[C@H]1CC[C@H]2[C@@H](COC[C@@H](O)CN2C(=O)Nc2cc(Cl)cc(Cl)c2)O1)c1ccccc1,-16,-4,0,0,23*,0
O=C(Nc1ccc(F)cc1)N[C@H]1CC[C@@H](CCNS(=O)(=O)c2cccc(Cl)c2)O[C@H]1CO,-4,2,0,1,-5,1
COc1cc2c(cc1NC(=O)COC(=O)/C=C/c1ccc([N+](=O)[O-])cc1)oc1ccccc12,3,5,41,0,-2,0
CCCCCC(=C/c1ccccc1)/C=N/Nc1ccc(S(=O)(=O)N2CCOCC2)cc1[N+](=O)[O-],-16,-1,0,-1,32*,0
C[C@H](CO)N1C[C@H](C)[C@@H](CN(C)C(=O)Nc2ccc3c(c2)OCO3)Oc2ccc(NC(=O)c3ccncc3)cc2C1=O,11,10,0,.,0,0
C[C@@H]1CCCCO[C@H](CN(C)CC2CCCCC2)[C@@H](C)CN([C@H](C)CO)C(=O)c2cc(NS(=O)(=O)c3ccc(Cl)cc3)ccc2O1,.,2,0,0,-3,0
Cc1ccc2cc(CN(Cc3ccco3)C(=S)NCC3CCCO3)c(=O)[nH]c2c1 (stereo not given),-2,-1,.,.,.,.
COc1ccc(-n2c(SCC(=O)Nc3ccc4c(c3)OCO4)nc3ccccc3c2=O)cc1,118*,.,.,.,.,.
NCC[C@@H]1CC[C@@H](NC(=O)C2CCCC2)[C@@H](CO)O1,0,1,0,0,36*,0
O=S(=O)(CS(=O)(=O)Oc1ccccc1)Oc1ccccc1,-5,.,0,0,23*,0
CC(C)NC(=O)Nc1ccc2c(c1)C(=O)N(C)[C@H]1CC[C@H](CC(=O)Nc3ccccc3F)O[C@@H]1CO2,2,2,0,0,2,0
COc1cccc(C#Cc2ccc([C@H]3[C@@H](CO)N4C(=O)CN(C(=O)c5ccncc5)C[C@H]34)cc2)c1,.,.,.,0,13,0
O=C(NCC[C@@H]1CC[C@H](NS(=O)(=O)c2ccccc2F)[C@@H](CO)O1)c1ccc(F)cc1,-11,3,0,0,4,0
O=C(COC(=O)C1CC(=O)N(Cc2ccco2)C1)Nc1ccc(F)cc1F (stereo not given),6,3,0,-2,74*,0
CCN1CCN(C(=O)c2cc3cc4cc(OC)ccc4nc3s2)CC1,73*,2,.,.,.,.
C[C@@H]1CN([C@@H](C)CO)S(=O)(=O)c2ccc(C3=CCCCC3)cc2O[C@H]1CN(C)S(=O)(=O)c1ccc(F)cc1,-41,-1,0,0,?,-1
SMILES,Statin myotox sup,PglD inh,FGF22 binding,E-selectin induc,DENV2 CPE,XiGFP reactiv
C[C@@H]1CCCCO[C@@H](CN(C)Cc2ccc(Cl)c(Cl)c2)[C@@H](C)CN([C@@H](C)CO)C(=O)c2cc(NS(=O)(=O)c3ccc(Cl)cc3)ccc2O1,.,.,0,.,-4,0
CCCN(C)C[C@@H]1Oc2cc(-c3cccc(C#N)c3)ccc2S(=O)(=O)N([C@H](C)CO)C[C@@H]1C,-23,-1,0,0,-2,0
CN1c2ccc(-c3ccc(F)cc3)cc2[C@@H]2[C@@H](CCN2C(=O)Nc2ccc(F)cc2)[C@@H]1CO,24,0,0,0,5,0
COc1ccc(S(=O)(=O)N(C)C[C@H]2Oc3ccc(NC(=O)CCCN(C)C)cc3C(=O)N([C@@H](C)CO)C[C@H]2C)cc1,-8,-7,0,97*,33*,0
Cc1ccc(S(=O)(=O)N[C@@H]2CC[C@@H](CCNC(=O)C3CC3)O[C@@H]2CO)cc1,2,2,0,0,?,0
O=C(/C=C/c1ccccc1Cl)Nc1ccccc1,.,5,1.5*,1,-1,0
COc1ccc(S(=O)(=O)N[C@H]2CC[C@@H](CC(=O)NCc3ccccc3F)O[C@H]2CO)cc1,4,2,0,0,59*,0
COC1OC2COC(c3ccccc3)OC2C(NC(C)=O)C1OC(C)=O (stereo not given),.,.,45*,0,-5,0
COCC#Cc1ccc2c(c1)O[C@H](CN(C)S(=O)(=O)c1cccc(F)c1)[C@@H](C)CN([C@H](C)CO)S2(=O)=O,-29,6,-1,-1,-1,0
CC(=O)c1cc(C#N)c(Oc2ccccc2)nc1C,105*,3,.,.,.,.
COc1cccc(/C=N/Nc2ccc(S(=O)(=O)O)cc2)c1O,-9,1,.,.,.,.
CCCC#Cc1ccc([C@H]2[C@@H](CO)N3CCCCN(Cc4ccncc4)C[C@H]23)cc1,12,-6,0,1,-25,0
C[C@@H]1CN([C@@H](C)CO)C(=O)Cc2cc(NC(=O)Nc3cccc4ccccc34)ccc2O[C@H]1CN(C)C,3,5,0,-2,21*,0
Fc1ccccc1C1c2[nH]c3ccccc3c2CCN1CCCn1cccn1 (stereo not given),.,.,0,.,31*,0
O=C(NCCCC1CCCC1)C1CCC(=O)N(Cc2cccc(C(F)(F)F)c2)C1 (stereo not given),6,0,0,0,26*,0
NNC(=S)NCc1cccnc1,.,.,.,.,.,0
O=C(O)C[C@@H]1C=C[C@H](NC(=O)CCN2CCCCC2)[C@H](CO)O1,.,.,.,0,0,0
